Test results: ChEMBL document CHEMBL3588754, “Parallel Synthesis of Hexahydrodiimidazodiazepines Heterocyclic Peptidomimetics and Their in Vitro and in Vivo Activities at μ (MOR), δ (DOR), and κ (KOR) Opioid Receptors” (J Med Chem, 2015)

Key:
Mu-type opioid receptor = Mu-type opioid receptor (Rattus norvegicus, UniProt P33535); test: Displacement of [3H]DAMGO from mu opioid receptor in rat cortices by competition binding assay
In short: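 Rat cortex membranes were prepared in 50 mM Tris pH 7.4, preincubated at 37 °C for 30 min, and resuspended with 2 mg/mL bovine serum. Assay used 2 nM [3H]DAMGO. Binding was stopped by filtration through BSA-soaked GF/B filters, followed by scintillation counting. IC50 was converted to Ki. Values are mean ± SD of two experiments, each in duplicate.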

[1] = target: Kappa-type opioid receptor (Cavia porcellus, UniProt P41144); test: Displacement of [3H]U69593 from kappa opioid receptor in guinea pig cortices and cerebella by competition binding assay
In short: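 Guinea pig cortex and cerebellum membranes were prepared in 50 mM Tris pH 7.4 with 10 mM MgCl2. Assay used 2 nM [3H]U69,593, incubated 2 h at 25 °C. Unlabeled U50,488 defined nonspecific binding. Filtration was through GF/B filters, with scintillation counting. Ki is mean ± SD of two experiments, each in duplicate.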

[2] = target: Delta-type opioid receptor (Rattus norvegicus, UniProt P33533); test: Displacement of [3H]DPDPE from delta opioid receptor in rat cortices by competition binding assay
In short: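 Rat cortex membranes were prepared in 50 mM Tris pH 7.4 with 10 mM MgCl2 and 200 μM PMSF. Assay used 2 nM [3H]DPDPE, incubated 2.5 h at 25 °C. Unlabeled DPDPE defined nonspecific binding. Filtration was through BSA-soaked GF/B filters, with scintillation counting. Ki is mean ± SD of two experiments, each in duplicate.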

[3] = target: Delta-type opioid receptor (Homo sapiens, UniProt P41143); test: Agonist activity at delta opioid receptor (unknown origin) expressed in CHO-K1 cells assessed as inhibition of forskolin-induced cAMP accumulation by FRET assay; type: functional, cell-based
In short: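 CHO cells stably expressing DOR, plated at 20 000 cells/well (figure legend: 100 000). Exposed to test agent with 4 μM forskolin (legend: 1 μM) in 1× PBS with 1 mM […] for 30 min at rt. HTRF cAMP read-out with europium cryptate and d2 in lysis buffer for 1 h. EC50 ± SEM from three experiments, two replicates each.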

Mus musculus [4] = test: Antinociceptive effect in icv dosed C57BL/6 mouse assessed as tail withdrawal latency measured up to 2 hrs by 55 degC Warm water tail withdrawal assay; type: functional
Mus musculus [5] = test: Antinociceptive effect in ip dosed C57BL/6 mouse assessed as tail withdrawal latency measured up to 2 hrs by 55 degC Warm water tail withdrawal assay; type: functional; details: C57BL/6, Tail
Mus musculus [6] = test: Antinociceptive effect in po dosed C57BL/6 mouse assessed as tail withdrawal latency measured up to 2 hrs by 55 degC Warm water tail withdrawal assay; type: functional; details: C57BL/6, Tail
Mus musculus [7] = species: Mus musculus; test: Ratio of ED50 for antinociceptive effect in C57BL/6 mouse by 55 degC Warm water tail withdrawal assay to ED50 for analgesic activity in C57BL/6 mouse by acetic acid writhing assay; type: functional
In short: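 Index from ip ED50 values in adult male C57BL/6J mice given ip doses in 1:1:8 ethanol/Tween-80/saline (n = 8/dose). Tail-withdrawal: 55 °C water, read at 30 min, % antinociception against baseline with a 15 s cutoff. Writhing: 0.9% acetic acid ip 25 min post-dose, writhes counted over 15 min, compared with vehicle. ED50 from regression; ratio is tail-withdrawal/writhing.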

| Structure (SMILES) | Ki (Mu-type opioid receptor) | Ki [1] | Ki [2] | EC50 [3] | Activity (Mus musculus [4]) | ED50 (Mus musculus [5]) | ED50 (Mus musculus [6]) | Ratio ED50 (Mus musculus [7]) |
| --- | --- | --- | --- | --- | --- | --- | --- | --- |
| CC(C)[C@H]1CN=C2C=C3N[C@@H](Cc4ccc(O)cc4)CN3[C@@H](Cc3ccccc3)CN21 | 5.04 µM | 1.95 µM | ≥ 10 µM |  |  |  |  |  |
| CC(C)C[C@H]1CN2C(=CC3=NC[C@H](Cc4ccccc4)N3C[C@@H]2Cc2ccc(O)cc2)N1 | 1.33 µM | 3.44 µM | 0.057 µM | 6.36 µM |  |  |  |  |
| CN1CC[C@]23c4c5ccc(O)c4O[C@H]2[C@@H](O)C=C[C@H]3[C@H]1C5 [MORPHINE] |  |  |  |  | Dose-dependent effect | 3.91 mg/kg | 2.07 mg/kg | 2.23 |
| Oc1ccc(C[C@H]2CN3C(=CC4=NC[C@H](Cc5ccccc5)N4C[C@@H]3Cc3ccccc3)N2)cc1 | 0.566 µM | 8.39 µM | 2.09 µM |  |  |  |  |  |
| CC(C)[C@H]1CN=C2C=C3N(CCc4ccccc4)[C@@H](Cc4ccc(O)cc4)CN3[C@@H](Cc3ccccc3)CN21 | 1.11 µM | 1.9 µM | 1.38 µM |  |  |  |  |  |
| Oc1ccc(C[C@H]2CN3C(=CC4=NC[C@H](Cc5ccccc5)N4C[C@@H]3Cc3ccccc3)N2CCc2ccccc2)cc1 | 3.15 µM | > 10 µM | 1.28 µM |  |  |  |  |  |
| Oc1ccc(C[C@H]2CN3C(=CC4=NC[C@H](Cc5ccccc5)N4C[C@@H]3Cc3ccc(O)cc3)N2CCc2ccccc2)cc1 | 0.878 µM | 1.31 µM | 0.188 µM |  |  |  |  |  |
| Oc1ccc(C[C@H]2CN3C(=CC4=NC[C@H](Cc5ccc(O)cc5)N4C[C@@H]3Cc3ccc(O)cc3)N2CCc2ccccc2)cc1 | 0.246 µM | 1.55 µM | 0.392 µM |  |  |  |  |  |
